Experiment: Toxicity liver stage against HepG2, at 10uM
Type: cell-based
Design: test concentration 10 uM, cell line HepG2-A16-CD81EGFP
Details: human, HepG2-A16-CD81EGFP cells; read-out: INHIBITION
Outline: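 Uninfected HepG2-A16-CD81EGFP cells, 3 × 10^3 per well, 1536-well, plated on prespotted compound at 10 μM final, parasite-free screening media added to match infected plates; puromycin 10 μM positive, DMSO 0.5% negative; run in parallel with 48 h PbLuc assay at 37 °C, 5% CO2; viability by CellTiter-Glo luminescence, normalized to controls.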

F[C@@H]1CN(Cc2cccnc2)C[C@@H]1OCc1nc2ccccc2[nH]1
cytotoxicity at 10 µM: 5.22%

COCCN1C[C@H]2CN(Cc3cccc(OC)c3)CCN2C1=O
cytotoxicity at 10 µM: 7.91%

COC(=O)[C@H](CCSC)NC(=O)Cn1ccc2c(Cl)cccc21
cytotoxicity at 10 µM: 2.17%

O=C(CC1CCCC1)Nc1ccc(-n2cc(Br)cn2)nc1
cytotoxicity at 10 µM: -51.2%

COc1ccc(C(=O)N2CCCC3(CCCC(=O)N3C)C2)cc1 (configuration not stated)
cytotoxicity at 10 µM: -10.1%

Cc1cc(C(=O)N2C[C@@H]3CCCO[C@@H]3[C@H](N(C)C(C)C)C2)c(C)[nH]1
cytotoxicity at 10 µM: 10.2%

Cc1noc(C[C@@H]2COC[C@H]3CN(S(=O)(=O)C4CC4)C[C@@H]23)n1
cytotoxicity at 10 µM: 8.37%

CCS(=O)(=O)N1CCC2(CC1)CC[C@@]1(C(=O)NC)CN(C(C)=O)C[C@@H]21
cytotoxicity at 10 µM: 6.1%

O=C([C@H]1C[C@H]2[C@H](CCN2Cc2cccs2)O1)N1CCOCC1
cytotoxicity at 10 µM: 0.582%

COCCNC(=O)[C@@H]1CN(c2cc(OC)ncn2)C[C@H]2OCC[C@H]21
cytotoxicity at 10 µM: -3.06%

c1cc(-c2ccc3c(c2)CCC32CCN(c3nncs3)CC2)co1
cytotoxicity at 10 µM: -2.07%

Cc1noc([C@@H]2CC[C@@H]3[C@@H](CCN3S(=O)(=O)c3ccccc3)O2)n1
cytotoxicity at 10 µM: 2.43%

COCCC(=O)NCc1ccc(-c2ccccc2C(=O)O)nc1
cytotoxicity at 10 µM: 2.28%

Cn1nccc1CCC(=O)NC1CCCN(c2ccccn2)C1 (configuration not stated)
cytotoxicity at 10 µM: 4.18%

CN(C)C(=O)c1c[nH]nc1C1CCN(S(=O)(=O)c2ccc(Cl)cc2)CC1
cytotoxicity at 10 µM: -4.9%

Oc1nc(N2CCCC2)nc2c1CCN(Cc1cccnc1)CC2
cytotoxicity at 10 µM: -7.25%

Cc1ccc(C(=O)N2CCCCC2c2[nH]ncc2S(C)(=O)=O)cn1 (configuration not stated)
cytotoxicity at 10 µM: -6.72%

COc1ccccc1CN1CC[C@H]2[C@@H](C1)[C@H](c1ccsc1)CN2C(C)=O
cytotoxicity at 10 µM: -12.4%

Cn1ccnc(Nc2ccc3c(c2)CCN3C(=O)c2cccnc2)c1=O
cytotoxicity at 10 µM: -55%

FC(F)(F)CN1CCC(CNc2nc3ccccc3o2)C1 (configuration not stated)
cytotoxicity at 10 µM: 2.7%

CC(C#N)CN(C)Cc1ccc(Cl)c2cccnc12 (configuration not stated)
cytotoxicity at 10 µM: -40.4%

O=C(CC1CCCO1)NS(=O)(=O)Cc1cc(-c2ccccc2)no1 (configuration not stated)
cytotoxicity at 10 µM: 9.95%

COc1ccc(C2(NCc3noc(C4CC4)n3)CCOCC2)cc1
cytotoxicity at 10 µM: -6.44%

CC(=O)N1CCN(C(=O)CN(C)c2ccc(Cl)cn2)CC1
cytotoxicity at 10 µM: 1.79%

CN(CC(=O)N1CCN(CC(C)(C)O)CC1)c1ccc(Cl)cn1
cytotoxicity at 10 µM: -2.87%

CCCc1noc(CN2CCC(NC(=O)c3ccc(C)s3)CC2)n1
cytotoxicity at 10 µM: -5.32%

COc1ccc(N2CCCN(C(=O)Cc3csc(C)n3)CC2)cc1
cytotoxicity at 10 µM: 3.91%

CC(C)CCN1CCN(C(=O)c2cnccn2)CC1
cytotoxicity at 10 µM: 0.365%

Cc1n[nH]cc1CNCC(c1cccc(F)c1)N(C)C (configuration not stated)
cytotoxicity at 10 µM: -0.0972%

CC(C)N(CCNC(=O)c1n[nH]c2ccccc12)C(C)C
cytotoxicity at 10 µM: -42.8%

Cc1nn(C)c(Cl)c1C1CCCN1Cc1cn2ccsc2n1 (configuration not stated)
cytotoxicity at 10 µM: -44.5%

Cc1cc(F)cc(S(=O)(=O)NCCCN2CCC(O)CC2)c1
cytotoxicity at 10 µM: -20.1%

Cn1cc(CN2C[C@@H]3CN(C(=O)c4cccn4C)CCO[C@@H]3C2)cn1
cytotoxicity at 10 µM: -110%

CCS(=O)(=O)N1CCC2(CC1)c1ncc(-c3cccnc3)n1CCN2C
cytotoxicity at 10 µM: -103%

C[C@H]1C[C@@H]2CCN(C(=O)c3cccn3C)C[C@H]2O1
cytotoxicity at 10 µM: 10.1%

O=C(c1ccco1)N1CC[C@H]2[C@H]1CCN2CC1CCOCC1
cytotoxicity at 10 µM: 5.12%

CNc1cc(-c2ccncc2)ncn1
cytotoxicity at 10 µM: -13.9%

COc1ccc2c(c1)[C@@H](CCNC(C)=O)CC(C)(C)O2
cytotoxicity at 10 µM: -6.33%

Cc1sc2ncc(-c3ccnc(NC4CCN(C)CC4)n3)c(=O)n2c1C
cytotoxicity at 10 µM: -7.75%

N[C@H]1CN(C(=O)CCCc2ccc(F)cc2)C[C@@H]1C1CC1
cytotoxicity at 10 µM: -2.45%

Fc1cccc(-n2nc(C3CC3)nc2CCn2cnnn2)c1
cytotoxicity at 10 µM: -0.174%

Cc1c(C(=O)N2CCCC(C(=O)c3nccn3C)C2)c[nH]c(=O)c1C#N (configuration not stated)
cytotoxicity at 10 µM: 5.73%

Cc1nc(N[C@H]2COC[C@@H]2N2CCCCC2)c2c(C)nn(C)c2n1
cytotoxicity at 10 µM: -1.21%

CC(=O)Nc1ccc(C(=O)Nc2cnc3n2CCCC3)c(C)c1
cytotoxicity at 10 µM: -1.14%

CN(Cc1cc(-c2cccnc2)no1)C(=O)c1cccn1C
cytotoxicity at 10 µM: -1.1%

O=C(O)C(c1ccc2[nH]ccc2c1)N1CCN(c2cnccn2)CC1 (configuration not stated)
cytotoxicity at 10 µM: 2.56%

CNCc1n[nH]c(=O)n1-c1cccc(Cl)c1Cl
cytotoxicity at 10 µM: 0.396%

CN(C)CCCn1ccnc1C1CCN(C(=O)Cc2cccnc2)CC1
cytotoxicity at 10 µM: 4.77%

CCOc1ccc2nc(CN3CCOC(CN)C3)ccc2c1 (configuration not stated)
cytotoxicity at 10 µM: -3.54%

CC(Cc1cn(CCc2nc(N)cc(O)n2)nn1)c1ccccc1 (configuration not stated)
cytotoxicity at 10 µM: -5.58%

Cc1noc(C)c1CN1C[C@@H](C(=O)O)[C@H](c2ccccn2)C1
cytotoxicity at 10 µM: -6.9%

Cc1ccc(CN2CCN(c3cc(NCCO)ncn3)CC2CCO)o1 (configuration not stated)
cytotoxicity at 10 µM: 7.11%

Cc1cc2nc(-c3cn(C4CCNCC4)nn3)[nH]c2cc1C
cytotoxicity at 10 µM: -8.1%

CCN(CCOC)C(=O)c1cc(COc2ccc3c(c2)CCCC3)on1
cytotoxicity at 10 µM: -146%

O=C(CCN1CCOC(C(F)(F)F)C1)NCc1ccccc1Cl (configuration not stated)
cytotoxicity at 10 µM: -3.13%

Cc1noc(C)c1CN1C[C@@H](C(=O)O)[C@H](C(C)C)C1
cytotoxicity at 10 µM: 3.51%

O=C(c1cncc(N2CC[C@@]3(O)CCNC[C@H]3C2)n1)N1CCCC1
cytotoxicity at 10 µM: -8.19%

NC(=O)CCC1CCCN(c2ncnc3c2Cc2ccccc2OC3)C1 (configuration not stated)
cytotoxicity at 10 µM: 0.721%

c1cnc(N2CCC(C3CCN(CCCn4cccn4)C3)CC2)nc1 (configuration not stated)
cytotoxicity at 10 µM: 7.5%

CCSCCNC(=O)C(c1cccc(F)c1)N(C)C (configuration not stated)
cytotoxicity at 10 µM: -11.9%

Cc1nc(CN2CCCC(CCc3c(F)cccc3F)C2)c[nH]1 (configuration not stated)
cytotoxicity at 10 µM: -21%

CCCN1CC(C(=O)Nc2ccccn2)CC1=O (configuration not stated)
cytotoxicity at 10 µM: -16.4%

CC(C)c1nc(N2CC(N3CCCCC3C)C2)c2cnn(C)c2n1 (configuration not stated)
cytotoxicity at 10 µM: -15.5%

CCn1cc(N)c(-c2nnc3n2CCC3)n1
cytotoxicity at 10 µM: -12.1%

COc1ccc(CNCc2cn(C)nc2C)cc1
cytotoxicity at 10 µM: -1.42%

COc1cccc(S(=O)(=O)NC(=O)CC2CCCO2)c1 (configuration not stated)
cytotoxicity at 10 µM: 7.53%

Cc1nn(C)c(N(C)C)c1CNCC(O)c1ccccc1F (configuration not stated)
cytotoxicity at 10 µM: -7.9%

CN(CC(C)(C)O)C1CCCN(Cc2noc(C3CC3)n2)C1 (configuration not stated)
cytotoxicity at 10 µM: 0.85%

Cc1cc(CN2CCN(C(=O)NCc3csc(C)n3)CC2)on1
cytotoxicity at 10 µM: -2.95%

Cc1nc(CN2CCN(CCOc3ccc(C(C)C)c(C)c3)CC2)no1
cytotoxicity at 10 µM: -11.2%

Cc1cnn(C2CCCN(C(=O)c3ccc(N4CCCC4)nn3)C2)c1 (configuration not stated)
cytotoxicity at 10 µM: -2.38%

Cc1cc(C(=O)N2CCOC(c3nc(C(C)C)n[nH]3)C2)no1 (configuration not stated)
cytotoxicity at 10 µM: -5.13%

COCc1nc(C(=O)N2CCCC(n3nc(C)cc3C)C2)cs1 (configuration not stated)
cytotoxicity at 10 µM: -8.57%

CC(Cn1cccn1)NCc1nc(-c2ccccc2Cl)no1 (configuration not stated)
cytotoxicity at 10 µM: -3.56%

O=C(CCc1ccsc1)N1CCC(Nc2cccnn2)CC1
cytotoxicity at 10 µM: -4.71%

CC(=O)NCC1CCN(C(=O)NCCOc2ccc3c(c2)CCC3)CC1
cytotoxicity at 10 µM: -5.31%

CC(C)c1nn(C)c(N2CCOCC2)c1CNCCC(=O)N(C)C
cytotoxicity at 10 µM: -16.5%

Cc1nc(CN2CCCN(C(=O)c3cccnc3O)CC2)cs1
cytotoxicity at 10 µM: -8.51%

Cc1nc2n(n1)CC(NCc1nc(-c3cccnc3)no1)CC2 (configuration not stated)
cytotoxicity at 10 µM: -3.44%

CC(NC(=O)CNCCn1cccn1)c1ccc2c(c1)OCCO2 (configuration not stated)
cytotoxicity at 10 µM: -13%

Cc1nn(C)c(C)c1C1CCCN1C(=O)c1ccc(NC2CC2)nc1 (configuration not stated)
cytotoxicity at 10 µM: -2.85%

Cc1nc(C2CCCN2Cc2nc(C)c(C)o2)no1 (configuration not stated)
cytotoxicity at 10 µM: -2.53%

c1nc2n(n1)CC(NCc1csc(-c3ccsc3)n1)CC2 (configuration not stated)
cytotoxicity at 10 µM: 3.79%

COCc1nc(C(=O)NS(=O)(=O)c2cc(F)ccc2F)cs1
cytotoxicity at 10 µM: -2.22%

Cc1ccc(C(=O)N2CCN(C(=O)NC(C)Cn3ccnc3)CC2)o1 (configuration not stated)
cytotoxicity at 10 µM: -1.47%

Cc1cnn(CCC(=O)N2CCC(Nc3cccnn3)CC2)c1
cytotoxicity at 10 µM: -8.11%

COc1ccccc1OCC(=O)NS(=O)(=O)c1ccc(C)s1
cytotoxicity at 10 µM: -12.7%

COc1cccc(CN2C[C@@H]3CC[C@@](O)(c4ccccn4)[C@@H]3C2)c1OC
cytotoxicity at 10 µM: -9.94%

Cc1nc(O)cc(C2CCN(Cc3cccc(F)c3F)C2)n1 (configuration not stated)
cytotoxicity at 10 µM: -1.19%

CC1CCN(C(=O)[C@H]2C[C@@H]3CCN(CC4CCOCC4)C[C@@H]3O2)CC1
cytotoxicity at 10 µM: 9.85%

CNC(=O)CN1CCOCC12CCN(Cc1ccncc1)CC2
cytotoxicity at 10 µM: 3.07%

O=S(=O)(C1CC1)N1CCC2(CN(c3ccccn3)C2)C1
cytotoxicity at 10 µM: 5.25%

CS(=O)(=O)CC(=O)N1C[C@H]2CCC[C@@]2(COCc2ccccn2)C1
cytotoxicity at 10 µM: 4.35%

O=C(N1CCCO1)[C@]12COC[C@H]1CN(Cc1cccnc1)C2
cytotoxicity at 10 µM: 8.25%

Cc1cccc(CN2C(=O)CCC23CCN(Cc2cccn2C)CC3)n1
cytotoxicity at 10 µM: 5.61%

Cc1cccc(CN2CCCn3c(nnc3CN3CCCC3=O)C2)n1
cytotoxicity at 10 µM: 2.14%

CCC(C)(N)c1nc(=O)c(C(C)C)c(C)[nH]1 (configuration not stated)
cytotoxicity at 10 µM: -6.17%

c1ccc(CCN2CCn3cc(Cn4cccn4)nc3C2)cc1
cytotoxicity at 10 µM: -1.98%

Cc1cnc(N2C[C@@H]3CN(C4CCOC4)CCC[C@]3(C(=O)O)C2)nc1 (some centres not stated)
cytotoxicity at 10 µM: -111%

Cc1cccc(CNC2CCCc3c2cnn3C)c1 (configuration not stated)
cytotoxicity at 10 µM: -8.77%

CC(C)Nc1ncnc2c1CCN(Cc1nccn1C)CC2
cytotoxicity at 10 µM: 0.507%

CN(C)Cc1cncc2c1CCN(Cc1ccoc1)C2
cytotoxicity at 10 µM: -103%

CNc1ncc(-c2csc(NC(=O)C[C@H]3COCCN3)n2)cn1
cytotoxicity at 10 µM: -11.9%

CCC1=N[C@@]2(CC[C@@H]3CN(CC(C)C)C[C@@H]32)C(=O)N1
cytotoxicity at 10 µM: 4.32%

COC1C[C@@H]2CN(C(=O)c3[nH]nc4c3CCCC4)C[C@@H]2C1 (some centres not stated)
cytotoxicity at 10 µM: 0.0252%

O=C(c1ccccc1)N1C[C@H]2CC[C@@H](C1)N(Cc1cc(F)ccc1Cl)C2
cytotoxicity at 10 µM: -4.39%

O=C1[C@@H]2CC[C@@H](CN(S(=O)(=O)c3ccccc3)C2)N1Cc1cscn1
cytotoxicity at 10 µM: -6.23%
